Experimental data from ChEMBL document CHEMBL1129660, “Studies on 6-aminoquinolones: synthesis and antibacterial evaluation of 6-amino-8-methylquinolones” (J Med Chem, 1996).
Converted amounts (≈) assume the structure as drawn.

Experiments:
Format in all cases: functional
[1] = system: Staphylococcus epidermidis; assay: Antibacterial activity tested against Staphylococcus epidermidis HCF Berset C
In short: (§1)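 MICs (µg/mL) determined by conventional agar dilution against a panel of eight Gram-negative and five Gram-positive reference strains.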

Escherichia coli [2] = assay: Antibacterial activity tested against Escherichia coli ATCC 8739; in short: as §1
Bacteria = assay: Geometric mean of antibacterial activity (Gram +ve bacteria) of the compound
In short: (§2)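 Geometric means calculated from agar-dilution MICs (µg/mL), taken separately across the five Gram-positive and the eight Gram-negative panel strains.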

Enterococcus faecalis = assay: Antibacterial activity tested against Streptococcus faecalis LEP Br; in short: as §1
Staphylococcus aureus [3] = assay: Antibacterial activity against Staphylococcus aureus MPR 5; in short: as §1
Enterobacter cloacae = assay: Antibacterial activity tested against Enterobacter cloacae OMNFI 174
Pseudomonas aeruginosa = assay: Antibacterial activity tested against P. ae (Pseudomonas aeruginosa) ATCC 9027; in short: as §1
Escherichia coli [4] = assay: Antibacterial activity tested against Escherichia coli ISF 432; in short: as §1
[5] = system: Staphylococcus epidermidis; assay: Antibacterial activity tested against Staphylococcus epidermidis CPHL A2; in short: as §1
Klebsiella pneumoniae = assay: Antibacterial activity tested against Klebsiella pneumoniae (Klebsiella pneumoniae) ATCC 10031; in short: as §1
Staphylococcus aureus [6] = assay: Antibacterial activity against Staphylococcus aureus ATCC 6538; in short: as §1
Proteus vulgaris = assay: Antibacterial activity tested against Proteus vulgaris CNUR 5; in short: as §1
[7] = Geometric mean of antibacterial activity (Gram -ve bacteria) of the compound; in short: as §2
Shigella = assay: Antibacterial activity tested against Shigella enteritidis; in short: as §1
Providencia stuartii = assay: Antibacterial activity tested against Providencia stuartii CNUR 5; in short: as §1

Row | SMILES | MIC [1] | MIC (Escherichia coli [2]) | MIC (Enterococcus faecalis) | MIC (Staphylococcus aureus [3]) | MIC (Enterobacter cloacae) | MIC (Escherichia coli [4]) | MIC [5] | MIC (Klebsiella pneumoniae) | MIC (Staphylococcus aureus [6]) | MIC (Proteus vulgaris) | MIC (Shigella) | MIC (Providencia stuartii) | Geometric mean (Bacteria) | MIC (Pseudomonas aeruginosa) | Geometric mean [7]
1 | Cc1c(N2CCC(C)CC2)c([N+](=O)[O-])cc2c(=O)c(C(=O)O)cn(C3CC3)c12 | 4 µg/mL (≈ 10.4 µM) | 32 µg/mL (≈ 83 µM) | 32 µg/mL (≈ 83 µM) | 2 µg/mL (≈ 5.19 µM) | 64 µg/mL (≈ 166 µM) | 2 µg/mL (≈ 5.19 µM) | 4 µg/mL (≈ 10.4 µM) | 64 µg/mL (≈ 166 µM) | 32 µg/mL (≈ 83 µM) | 64 µg/mL (≈ 166 µM) | 64 µg/mL (≈ 166 µM) | 64 µg/mL (≈ 166 µM) | 8 | 64 µg/mL (≈ 166 µM) | 38.054
2 | Cc1c(N2CCNCC2)c(N)cc2c(=O)c(C(=O)O)cn(C3CC3)c12 | 8 µg/mL (≈ 23.4 µM) | 0.03 µg/mL (≈ 0.0876 µM) | 16 µg/mL (≈ 46.7 µM) | 4 µg/mL (≈ 11.7 µM) | 0.06 µg/mL (≈ 0.175 µM) | 0.03 µg/mL (≈ 0.0876 µM) | 4 µg/mL (≈ 11.7 µM) | 0.03 µg/mL (≈ 0.0876 µM) | 2 µg/mL (≈ 5.84 µM) | 4 µg/mL (≈ 11.7 µM) | 0.03 µg/mL (≈ 0.0876 µM) | 2 µg/mL (≈ 5.84 µM) | 5.28 | 1 µg/mL (≈ 2.92 µM) | 0.158
3 | CN1CCN(c2nc3c(cc2N)c(=O)c(C(=O)O)cn3C2CC2)CC1 | 4 µg/mL (≈ 11.6 µM) | 0.125 µg/mL (≈ 0.364 µM) | 32 µg/mL (≈ 93.2 µM) | 4 µg/mL (≈ 11.6 µM) | 0.125 µg/mL (≈ 0.364 µM) | 0.06 µg/mL (≈ 0.175 µM) | 4 µg/mL (≈ 11.6 µM) | 0.03 µg/mL (≈ 0.0874 µM) | 4 µg/mL (≈ 11.6 µM) | 64 µg/mL (≈ 186 µM) | 0.125 µg/mL (≈ 0.364 µM) | 2 µg/mL (≈ 5.82 µM) | 6.063 | 2 µg/mL (≈ 5.82 µM) | 0.416
4 | Nc1cc2c(=O)c(C(=O)O)cn(C3CC3)c2cc1N1CCNCC1 | 16 µg/mL (≈ 48.7 µM) | 0.25 µg/mL (≈ 0.761 µM) | 128 µg/mL (≈ 390 µM) | 64 µg/mL (≈ 195 µM) | 0.25 µg/mL (≈ 0.761 µM) | 0.03 µg/mL (≈ 0.0914 µM) | 16 µg/mL (≈ 48.7 µM) | 0.25 µg/mL (≈ 0.761 µM) | 64 µg/mL (≈ 195 µM) | 32 µg/mL (≈ 97.5 µM) | 0.25 µg/mL (≈ 0.761 µM) | 32 µg/mL (≈ 97.5 µM) | 42.224 | 2 µg/mL (≈ 6.09 µM) | 0.836

Further compounds by falling MIC [1], results first:

Row | MIC [1] | MIC (Escherichia coli [2]) | MIC (Enterococcus faecalis) | MIC (Staphylococcus aureus [3]) | MIC (Enterobacter cloacae) | MIC (Escherichia coli [4]) | MIC [5] | MIC (Klebsiella pneumoniae) | MIC (Staphylococcus aureus [6]) | MIC (Proteus vulgaris) | MIC (Shigella) | MIC (Providencia stuartii) | SMILES | Geometric mean (Bacteria) | MIC (Pseudomonas aeruginosa) | Geometric mean [7]
5 | 16 µg/mL (≈ 51.1 µM) | 16 µg/mL (≈ 51.1 µM) | > 128 µg/mL | 8 µg/mL (≈ 25.5 µM) | 16 µg/mL (≈ 51.1 µM) | 0.25 µg/mL (≈ 0.798 µM) | 16 µg/mL (≈ 51.1 µM) | 0.25 µg/mL (≈ 0.798 µM) | 8 µg/mL (≈ 25.5 µM) | > 128 µg/mL | 16 µg/mL (≈ 51.1 µM) | 64 µg/mL (≈ 204 µM) | Cc1c(N2CCC2)c(N)cc2c(=O)c(C(=O)O)cn(C3CC3)c12 | 18.379 | > 128 µg/mL | 11.313
6 | 4 µg/mL (≈ 10.4 µM) | 16 µg/mL (≈ 41.4 µM) | 16 µg/mL (≈ 41.4 µM) | 4 µg/mL (≈ 10.4 µM) | 8 µg/mL (≈ 20.7 µM) | 4 µg/mL (≈ 10.4 µM) | 2 µg/mL (≈ 5.18 µM) | 16 µg/mL (≈ 41.4 µM) | 4 µg/mL (≈ 10.4 µM) | 64 µg/mL (≈ 166 µM) | 1 µg/mL (≈ 2.59 µM) | 32 µg/mL (≈ 82.8 µM) | Cc1c(N2CCN(C)CC2)c([N+](=O)[O-])cc2c(=O)c(C(=O)O)cn(C3CC3)c12 | 4.595 | 64 µg/mL (≈ 166 µM) | 13.454
7 | 4 µg/mL (≈ 10.8 µM) | 0.03 µg/mL (≈ 0.081 µM) | 32 µg/mL (≈ 86.4 µM) | 8 µg/mL (≈ 21.6 µM) | 0.5 µg/mL (≈ 1.35 µM) | 0.03 µg/mL (≈ 0.081 µM) | 2 µg/mL (≈ 5.4 µM) | 0.03 µg/mL (≈ 0.081 µM) | 8 µg/mL (≈ 21.6 µM) | 64 µg/mL (≈ 173 µM) | 0.25 µg/mL (≈ 0.675 µM) | 4 µg/mL (≈ 10.8 µM) | CC1CN(c2cc3c(cc2N)c(=O)c(C(=O)O)cn3C2CC2)CC(C)(C)N1 (stereo not given) | 6.964 | 2 µg/mL (≈ 5.4 µM) | 0.451
8 | 4 µg/mL (≈ 10.8 µM) | 1 µg/mL (≈ 2.71 µM) | 32 µg/mL (≈ 86.6 µM) | 1 µg/mL (≈ 2.71 µM) | 64 µg/mL (≈ 173 µM) | 0.5 µg/mL (≈ 1.35 µM) | 2 µg/mL (≈ 5.41 µM) | 0.5 µg/mL (≈ 1.35 µM) | 1 µg/mL (≈ 2.71 µM) | > 128 µg/mL | 64 µg/mL (≈ 173 µM) | 16 µg/mL (≈ 43.3 µM) | CNc1cc2c(=O)c(C(=O)O)cn(C3CC3)c2c(C)c1N1CCC(C)CC1 | 3.031 | > 128 µg/mL | 11.313
9 | 1 µg/mL (≈ 2.81 µM) | 0.125 µg/mL (≈ 0.351 µM) | 4 µg/mL (≈ 11.2 µM) | 1 µg/mL (≈ 2.81 µM) | 0.125 µg/mL (≈ 0.351 µM) | 0.03 µg/mL (≈ 0.0842 µM) | 1 µg/mL (≈ 2.81 µM) | 0.03 µg/mL (≈ 0.0842 µM) | 1 µg/mL (≈ 2.81 µM) | 4 µg/mL (≈ 11.2 µM) | 0.06 µg/mL (≈ 0.168 µM) | 2 µg/mL (≈ 5.61 µM) | Cc1c(N2CCNC(C)C2)c(N)cc2c(=O)c(C(=O)O)cn(C3CC3)c12 (stereo not given) | 1.319 | 1 µg/mL (≈ 2.81 µM) | 0.225
10 | 0.25 µg/mL (≈ 0.696 µM) | 0.03 µg/mL (≈ 0.0835 µM) | 1 µg/mL (≈ 2.78 µM) | 0.03 µg/mL (≈ 0.0835 µM) | 0.03 µg/mL (≈ 0.0835 µM) | 0.03 µg/mL (≈ 0.0835 µM) | 0.25 µg/mL (≈ 0.696 µM) | 0.03 µg/mL (≈ 0.0835 µM) | 0.06 µg/mL (≈ 0.167 µM) | 2 µg/mL (≈ 5.56 µM) | 0.03 µg/mL (≈ 0.0835 µM) | 2 µg/mL (≈ 5.56 µM) | Cc1c(N2CCN(C)CC2)c(F)cc2c(=O)c(C(=O)O)cn(C3CC3)c12 | 0.162 | 2 µg/mL (≈ 5.56 µM) | 0.145
